From PMC4668232 (Cancer research, 2015)
Blank lines part the entries; values can stand above or below the compound they belong to. Numbered stars: 1 amine (or outer) side, 2 acyl side, 3 side chain; on linkers, the order of the positions; unused ones are H or OH. Peptide text beside a SMILES is read from it. * marks the point of attachment. AMC = Cc1cc(=O)oc2cc(N*)ccc12; Suc = O=C(CCC(=O)[*:2])[*:1]; Cbz = O=C(OCc1ccccc1)*

Key:
Mcl-1 in BaF3/p210 cells = assay: Mcl-1 levels, western blot; assay type: cell-based, mouse; details: 4 h
DUBs = assay type: biochemical, mouse; details: for Labeling of several DUBs (bands between 120 and 300 kDa): cell lysates, HA-UbVS; for Reversibility of inhibition of DUB labeling: lysate incubated with 250 μM ITC, then diluted 20-fold into HA-UbVS
[1] = system: K48-linked Ub in BaF3/p210 cells; assay: K48-linked HMW-Ub accumulation, whole cell lysate western blot; assay type: cell-based, mouse; details: 4 h; for Accumulation of K48-linked HMW-Ub: bortezomib 20 nM; for Increase in K48-linked Ub: 15 μM
[2] = system: K63-linked Ub in BaF3/p210 cells; assay: K63-linked HMW-Ub accumulation, whole cell lysate western blot; assay type: cell-based, mouse; details: 4 h
[3] = system: 26S proteasome activity in COS1 cells expressing Ub^G76V-GFP; assay: Ubiquitin G76V-GFP assay; assay type: cell-based, African green monkey; details: 8 h; for Effect on GFP levels: BITC, PEITC 12 μM, WP1130 5 μM
Flag-Mcl-1 in COS1 cells = assay: Flag-Mcl-1 ubiquitination, immunoprecipitation; assay type: cell-based, African green monkey; details: COS1 cells expressing Flag-Mcl-1, 2 h
human 20S proteasome = human 20S proteasome (Homo sapiens, UniProt P28074); assay: 20S proteasome assay; assay type: biochemical; details: substrate; Hill coefficient = 2; pH 7.6, 25 °C
[4] = system: proteasome activity of rabbit reticulocyte lysate; assay: Proteasome activity of rabbit reticulocyte lysate; assay type: biochemical; details: substrate; Hill coefficient = 1.3
cancer cell lines = details: read-out: EC50, inhibition of cell growth; exposure for only 3 h; cited from earlier work
USP9x = USP9x (Mus musculus, UniProt P70398); assay: DUB activity profiling in cell lysates, USP9x labeling; assay type: biochemical; details: read-out: IC50, inhibition of USP9x labeling
UCH37 = UCH37 (Mus musculus, UniProt Q9WUP7); assay: DUB activity profiling in cell lysates, UCH37 labeling; assay type: biochemical; details: read-out: IC50, inhibition of UCH37 labeling
Chain of UCH37 (Q9WUP7 whole entry): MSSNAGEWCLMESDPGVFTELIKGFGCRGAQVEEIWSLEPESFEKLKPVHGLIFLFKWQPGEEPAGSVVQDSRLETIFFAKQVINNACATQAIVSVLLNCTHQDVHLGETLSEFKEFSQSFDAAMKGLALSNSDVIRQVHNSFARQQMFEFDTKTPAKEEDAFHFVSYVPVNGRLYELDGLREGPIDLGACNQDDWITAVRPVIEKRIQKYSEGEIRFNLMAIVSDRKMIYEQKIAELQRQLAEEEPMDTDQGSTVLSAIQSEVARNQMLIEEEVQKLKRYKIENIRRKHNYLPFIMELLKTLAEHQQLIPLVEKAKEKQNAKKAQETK

USP24 = USP24 (Mus musculus, UniProt B1AY13); assay: DUB activity profiling in cell lysates, USP24 labeling; assay type: biochemical; details: read-out: IC50, USP24 labeling
USP7 = USP7 (Mus musculus, UniProt Q6A4J8); assay: DUB activity profiling in cell lysates, USP7; assay type: biochemical; details: immunoblotting
Chain of USP7 (Q6A4J8 whole entry): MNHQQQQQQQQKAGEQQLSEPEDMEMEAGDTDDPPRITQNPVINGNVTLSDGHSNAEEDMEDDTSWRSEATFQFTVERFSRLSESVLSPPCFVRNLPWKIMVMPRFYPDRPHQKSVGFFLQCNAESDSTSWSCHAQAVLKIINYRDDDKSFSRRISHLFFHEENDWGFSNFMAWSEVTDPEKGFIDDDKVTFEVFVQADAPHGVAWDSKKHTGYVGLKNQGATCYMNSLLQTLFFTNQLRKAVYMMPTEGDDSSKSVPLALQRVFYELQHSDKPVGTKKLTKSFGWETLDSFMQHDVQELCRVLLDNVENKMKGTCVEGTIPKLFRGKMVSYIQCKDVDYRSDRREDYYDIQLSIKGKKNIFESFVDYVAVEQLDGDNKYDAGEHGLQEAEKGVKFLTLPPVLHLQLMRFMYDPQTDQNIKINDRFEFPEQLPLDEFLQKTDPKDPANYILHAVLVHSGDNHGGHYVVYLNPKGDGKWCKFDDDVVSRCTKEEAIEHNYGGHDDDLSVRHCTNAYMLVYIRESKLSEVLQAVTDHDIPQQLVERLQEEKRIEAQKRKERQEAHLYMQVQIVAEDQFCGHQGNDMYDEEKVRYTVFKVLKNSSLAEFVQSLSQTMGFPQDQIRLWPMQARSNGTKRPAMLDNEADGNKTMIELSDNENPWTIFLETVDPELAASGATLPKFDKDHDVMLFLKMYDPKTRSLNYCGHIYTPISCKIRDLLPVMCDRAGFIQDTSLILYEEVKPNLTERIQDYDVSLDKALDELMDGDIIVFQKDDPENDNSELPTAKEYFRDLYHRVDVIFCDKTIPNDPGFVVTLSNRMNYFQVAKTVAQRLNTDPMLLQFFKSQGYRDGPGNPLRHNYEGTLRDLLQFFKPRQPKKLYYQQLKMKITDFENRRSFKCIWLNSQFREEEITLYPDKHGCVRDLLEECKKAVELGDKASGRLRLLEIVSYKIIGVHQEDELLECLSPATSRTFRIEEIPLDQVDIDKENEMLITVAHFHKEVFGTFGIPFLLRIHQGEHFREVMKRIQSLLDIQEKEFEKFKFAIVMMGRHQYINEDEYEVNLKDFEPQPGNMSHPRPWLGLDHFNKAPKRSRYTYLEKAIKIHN

recombinant USP9x [5] = target: T1, recombinant USP9x (Homo sapiens, UniProt Q93008); assay: Labeling of recombinant USP9x with Cy5-UbVME; assay type: biochemical; details: read-out: IC50, inhibition of labeling of recombinant USP9x with Cy5-UbVME; purified recombinant enzyme
T1 sequence (Q93008 whole entry): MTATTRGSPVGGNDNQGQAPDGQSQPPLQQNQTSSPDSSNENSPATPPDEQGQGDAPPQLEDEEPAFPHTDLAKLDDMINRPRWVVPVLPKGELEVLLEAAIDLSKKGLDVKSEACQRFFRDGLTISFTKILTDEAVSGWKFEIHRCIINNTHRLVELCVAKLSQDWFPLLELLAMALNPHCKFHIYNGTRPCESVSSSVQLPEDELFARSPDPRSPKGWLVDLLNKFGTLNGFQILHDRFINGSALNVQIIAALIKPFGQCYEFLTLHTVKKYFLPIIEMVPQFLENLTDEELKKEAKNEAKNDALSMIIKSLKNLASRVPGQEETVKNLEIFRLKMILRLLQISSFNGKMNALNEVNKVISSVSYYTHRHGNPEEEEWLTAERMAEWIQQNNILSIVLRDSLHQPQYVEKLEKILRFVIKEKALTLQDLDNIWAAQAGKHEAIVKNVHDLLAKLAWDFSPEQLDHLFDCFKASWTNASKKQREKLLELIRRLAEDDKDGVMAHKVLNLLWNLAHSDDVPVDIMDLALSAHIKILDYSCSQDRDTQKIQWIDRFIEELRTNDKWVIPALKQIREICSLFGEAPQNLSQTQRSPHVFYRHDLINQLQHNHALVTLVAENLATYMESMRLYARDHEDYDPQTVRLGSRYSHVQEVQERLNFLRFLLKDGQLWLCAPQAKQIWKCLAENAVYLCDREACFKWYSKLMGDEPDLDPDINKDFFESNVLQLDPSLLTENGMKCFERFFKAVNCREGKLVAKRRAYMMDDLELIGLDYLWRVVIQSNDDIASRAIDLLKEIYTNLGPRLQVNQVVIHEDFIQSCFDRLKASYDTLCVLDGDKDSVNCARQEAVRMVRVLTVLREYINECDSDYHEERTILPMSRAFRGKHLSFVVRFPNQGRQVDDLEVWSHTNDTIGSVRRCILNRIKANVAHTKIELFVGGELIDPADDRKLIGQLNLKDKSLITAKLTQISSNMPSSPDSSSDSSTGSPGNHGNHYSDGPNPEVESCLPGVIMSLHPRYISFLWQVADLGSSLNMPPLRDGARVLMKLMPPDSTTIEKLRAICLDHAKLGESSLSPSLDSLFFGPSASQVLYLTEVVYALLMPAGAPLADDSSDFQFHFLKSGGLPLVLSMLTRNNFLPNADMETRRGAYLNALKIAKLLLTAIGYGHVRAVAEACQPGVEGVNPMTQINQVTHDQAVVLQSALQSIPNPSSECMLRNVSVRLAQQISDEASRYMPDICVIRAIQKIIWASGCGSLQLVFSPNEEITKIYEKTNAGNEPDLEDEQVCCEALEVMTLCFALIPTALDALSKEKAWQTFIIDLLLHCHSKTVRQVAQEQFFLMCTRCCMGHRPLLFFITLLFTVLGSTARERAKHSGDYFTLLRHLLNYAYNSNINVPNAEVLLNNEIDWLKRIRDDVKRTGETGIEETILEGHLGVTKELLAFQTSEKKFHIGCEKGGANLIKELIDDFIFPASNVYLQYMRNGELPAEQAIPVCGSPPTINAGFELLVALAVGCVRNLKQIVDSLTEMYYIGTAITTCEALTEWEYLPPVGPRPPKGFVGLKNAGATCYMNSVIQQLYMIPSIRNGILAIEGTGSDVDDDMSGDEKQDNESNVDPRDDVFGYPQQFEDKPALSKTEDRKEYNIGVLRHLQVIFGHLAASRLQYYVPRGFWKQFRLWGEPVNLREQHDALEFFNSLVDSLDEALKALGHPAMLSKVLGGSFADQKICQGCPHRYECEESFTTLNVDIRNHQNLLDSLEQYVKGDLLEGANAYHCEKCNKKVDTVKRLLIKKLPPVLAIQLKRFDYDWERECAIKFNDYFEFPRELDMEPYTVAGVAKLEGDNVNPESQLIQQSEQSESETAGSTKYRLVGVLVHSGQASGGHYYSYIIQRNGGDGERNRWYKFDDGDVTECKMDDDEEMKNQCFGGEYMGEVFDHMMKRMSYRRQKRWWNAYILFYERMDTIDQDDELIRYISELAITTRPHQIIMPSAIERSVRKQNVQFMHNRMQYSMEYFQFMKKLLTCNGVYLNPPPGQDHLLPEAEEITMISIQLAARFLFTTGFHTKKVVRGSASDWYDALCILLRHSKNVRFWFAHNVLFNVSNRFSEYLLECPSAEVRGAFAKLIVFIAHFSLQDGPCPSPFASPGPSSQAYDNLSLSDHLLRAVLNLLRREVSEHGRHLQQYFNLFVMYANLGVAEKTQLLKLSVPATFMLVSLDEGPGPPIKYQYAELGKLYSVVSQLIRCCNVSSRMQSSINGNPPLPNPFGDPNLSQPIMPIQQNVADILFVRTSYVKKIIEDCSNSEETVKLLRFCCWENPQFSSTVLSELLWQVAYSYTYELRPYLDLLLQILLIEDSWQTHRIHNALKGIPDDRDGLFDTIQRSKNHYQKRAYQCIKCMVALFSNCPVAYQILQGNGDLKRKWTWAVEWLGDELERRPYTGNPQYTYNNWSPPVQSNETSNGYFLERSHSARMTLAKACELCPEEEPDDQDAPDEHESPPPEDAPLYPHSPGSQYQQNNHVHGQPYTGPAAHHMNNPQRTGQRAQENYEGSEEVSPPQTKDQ

recombinant USP9x [6] = target: T1, recombinant USP9x; assay: Recombinant DUB assay; assay type: biochemical; details: for Ki: read-out: Ki, recombinant USP9x, Ub-AMC hydrolysis
In short: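 Purified recombinant human USP9x was assayed by Ub-AMC hydrolysis. AMC release was monitored fluorimetrically at 37 °C in 50 mM HEPES pH 7.6, 100 mM NaCl, 0.75 mM BME and quantified against AMC standard curves. Slow-binding kinetics were analysed: kon was determined at varied Ub-AMC concentrations to assign inhibition mode, and Ki was derived.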

[7] = target: UCH37 in the 19S regulatory particle (Homo sapiens, UniProt Q9Y5K5); assay: Activity profiling of UCH37 in 19S regulatory particle with Cy5-UbVME; assay type: biochemical; details: read-out: EC50, inhibition of UCH37
recombinant UCHL3 = recombinant UCHL3 (Homo sapiens, UniProt P15374); assay: Recombinant DUB assay, UCHL3; assay type: biochemical
Chain of recombinant UCHL3 (P15374 whole entry, the tested form may be a part): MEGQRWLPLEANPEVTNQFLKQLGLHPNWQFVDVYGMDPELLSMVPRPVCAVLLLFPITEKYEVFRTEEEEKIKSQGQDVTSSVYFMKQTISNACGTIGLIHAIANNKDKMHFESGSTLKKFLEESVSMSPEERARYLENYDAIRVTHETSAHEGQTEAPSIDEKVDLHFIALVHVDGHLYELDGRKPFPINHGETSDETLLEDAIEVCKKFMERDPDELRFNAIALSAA

catalytic domain of USP7 = catalytic domain of USP7 (Homo sapiens, UniProt Q93009); assay: Recombinant DUB assay, USP7 catalytic domain; assay type: biochemical
Chain of catalytic domain of USP7 (Q93009 214-521 limits assumed): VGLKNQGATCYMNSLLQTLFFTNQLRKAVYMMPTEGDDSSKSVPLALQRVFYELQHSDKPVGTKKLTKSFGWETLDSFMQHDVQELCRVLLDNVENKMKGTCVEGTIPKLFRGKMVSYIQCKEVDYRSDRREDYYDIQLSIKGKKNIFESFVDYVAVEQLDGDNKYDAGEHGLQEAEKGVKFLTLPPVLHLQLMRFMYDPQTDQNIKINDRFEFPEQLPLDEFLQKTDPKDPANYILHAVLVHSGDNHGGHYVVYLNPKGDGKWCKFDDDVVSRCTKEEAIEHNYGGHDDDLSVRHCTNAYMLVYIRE

[8] = system: BaF3, BaF3/p210 and K562 cells; assay: Proliferation/viability assay, 48 h; assay type: cell-based; details: read-out: EC50, viability
[9] = system: MCF7, NIH3T3 and COS1 cells; assay: Proliferation/viability assay, 48 h; assay type: cell-based
USP9x in BaF3/p210 cells = USP9x in BaF3/p210 cells (Mus musculus, UniProt P70398); assay: USP9x inhibition in living cells; assay type: cell-based; details: read-out: IC50, USP9x inhibition in cells; BaF3/p210 cells treated 4 h
[10] = system: Bcr-Abl in BaF3/p210 cells; assay: Bcr-Abl levels and aggregation, western blot; assay type: cell-based, mouse
[11] = system: PARP cleavage in BaF3/p210 cells; assay: PARP cleavage, western blot; assay type: cell-based, mouse; details: 5 μM
[12] = system: Bcr-Abl in BaF3/p210 and K562 cells; assay: Bcr-Abl ubiquitination; assay type: cell-based; details: 5 μM, 2 h
In short: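 BaF3/p210 cells (1 h) or K562 cells (2 h) were exposed to 5 μM test compound or 0.1% DMSO at 37 °C. Lysates were set to 1 mg/mL and pre-cleared with protein G (1 h, 4 °C). Bcr-Abl was immunoprecipitated with anti-cAbl overnight at 4 °C onto protein G beads. Alternatively, K63-linked polyubiquitinated proteins were enriched on RAP80-UIM agarose. Immunoblotting followed.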

SMILES: CC(C)C[C@@H](C=O)NC(=O)[C@H](CC(C)C)NC(=O)[C@H](CC(C)C)NC(=O)OCc1ccccc1 [MG-132, reference compound] (Cbz-Leu-Leu-Leu-aldehyde)
Effect on Mcl-1 levels (Mcl-1 in BaF3/p210 cells): increased

SMILES: O=C1/C(=C/c2ccc([N+](=O)[O-])cc2)CS(=O)(=O)C/C1=C\c1ccc([N+](=O)[O-])cc1 [G5, reference compound]
Labeling of several DUBs (bands between 120 and 300 kDa) (DUBs): reduced

SMILES: CC(C)C[C@H](NC(=O)[C@H](Cc1ccccc1)NC(=O)c1cnccn1)B(O)O [bortezomib, reference compound]
Accumulation of K48-linked HMW-Ub [1]: increased
Effect on K63-linked Ub ([2]; bortezomib 20 nM): no effect
Increase in GFP fluorescence ([3]; bortezomib 4 μM): 1.5 fold
Effect on Mcl-1 levels (Mcl-1 in BaF3/p210 cells): increased
Levels of ubiquitinated Flag-Mcl-1 (Flag-Mcl-1 in COS1 cells): increased

K0.5 for human 20S proteasome (human 20S proteasome): 12 ± 2 µM
SMILES: Cc1cc(=O)oc2cc(NC(=O)[C@H](Cc3ccc(O)cc3)NC(=O)[C@@H](NC(=O)[C@H](CC(C)C)NC(=O)[C@H](CC(C)C)NC(=O)CCC(=O)O)C(C)C)ccc12 [Suc-Leu-Leu-Val-Tyr-AMC] (Suc-LLVY-{AMC})
Apparent K0.5 of proteasome activity of rabbit reticulocyte lysate [4]: 28 ± 3 µM

SMILES: C[S+]([O-])CCCCN=C=S (stereo not shown) [SFN, sulforaphane]
Accumulation of K48-linked HMW-Ub [1]: no effect
EC50 (cancer cell lines): ~50 µM

SMILES: CCC[C@H](NC(=O)/C(C#N)=C/c1cccc(Br)n1)c1ccccc1 [WP1130, reference compound]
Effect on GFP levels [3]: did not cause an increase
Labeling of several DUBs (bands between 120 and 300 kDa) (DUBs): reduced
Levels of ubiquitinated Flag-Mcl-1 (Flag-Mcl-1 in COS1 cells): increased

SMILES: S=C=NCCc1ccccc1 [PEITC, phenethyl ITC]
Increase in K48-linked Ub [1]: 2 to 4 fold
Increase in K63-linked Ub [2]: 9-18 fold
Effect on GFP levels [3]: did not increase
IC50 (USP9x): 15 ± 3 µM
IC50 (UCH37): 13 ± 1 µM
IC50 (USP24): 28 ± 5 µM
Inhibition of USP7 (USP7): do not inhibit
Reversibility of inhibition of DUB labeling (DUBs): slowly reversible
IC50 (recombinant USP9x [5]): 20 ± 2 µM
Mode of inhibition of recombinant USP9x (recombinant USP9x [6]): slow binding competitive inhibitors
Ki (recombinant USP9x [6]): 23 ± 2 µM
EC50 [7]: 36 ± 5 µM
Inhibition of recombinant UCHL3 (recombinant UCHL3): No inhibition
Inhibition of the catalytic domain of USP7 (catalytic domain of USP7): No inhibition
EC50 [8]: 1 to 3 µM
Fold less sensitive than Mcl-1-dependent cells [9]: 8 to 40 fold
IC50 (USP9x in BaF3/p210 cells): 7 ± 2 µM
Effect on Mcl-1 levels (Mcl-1 in BaF3/p210 cells): decrease
Levels of ubiquitinated Flag-Mcl-1 (Flag-Mcl-1 in COS1 cells): increased
Effect on levels of total Bcr-Abl [10]: decreased
Bcr-Abl level, % of its initial level ([10]; 5 μM, within 2 h): 20%
Time at which PARP cleavage was observed [11]: 4 h
Bcr-Abl ubiquitination [12]: increase
EC50 (cancer cell lines): 1.8 to 17 µM

SMILES: S=C=NCc1ccccc1 [BITC, benzyl ITC]
Increase in K48-linked Ub [1]: 2 to 4 fold
Increase in K63-linked Ub [2]: 9-18 fold
Effect on GFP levels [3]: did not increase
IC50 (USP9x): 27 ± 6 µM
IC50 (UCH37): 22 ± 4 µM
IC50 (USP24): 56 ± 5 µM
Inhibition of USP7 (USP7): do not inhibit
Reversibility of inhibition of DUB labeling (DUBs): slowly reversible
Mode of inhibition of recombinant USP9x (recombinant USP9x [6]): slow binding competitive inhibitors
Ki (recombinant USP9x [6]): 25 ± 1 µM
EC50 [7]: 31 ± 6 µM
Inhibition of recombinant UCHL3 (recombinant UCHL3): No inhibition
Inhibition of the catalytic domain of USP7 (catalytic domain of USP7): No inhibition
EC50 [8]: 1 to 3 µM
Fold less sensitive than Mcl-1-dependent cells [9]: 8 to 40 fold
IC50 (USP9x in BaF3/p210 cells): 4 ± 1 µM
Effect on Mcl-1 levels (Mcl-1 in BaF3/p210 cells): decrease
Levels of ubiquitinated Flag-Mcl-1 (Flag-Mcl-1 in COS1 cells): increased
Effect on levels of total Bcr-Abl [10]: decreased
Bcr-Abl knockdown ([10]; 5 μM, 2 h): essentially complete
Time at which PARP cleavage was observed [11]: 6 h
Bcr-Abl ubiquitination [12]: increase
EC50 (cancer cell lines): 1.8 to 17 µM
